Entries after “also recorded” stand apart in the source; their conditions may differ. The star is where a group is joined. Biotin = O=C1N[C@H]2[C@H](CS[C@H]2CCCCC(=O)*)N1; Ahx = NCCCCCC(=O)O
Experiments:
RAD51 = conditions: in contrast to BRC4; ref [20],[21],[39]; cited from earlier work
RAD51-dsDNA filament = assay: EMSA of RAD51 nucleoprotein filament formation on dsDNA; format: biochemical, human; conditions: RAD51 2 µM, result in words
Summary of the method: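 Untagged RAD51 (2 µM) was pre-incubated with BRC peptides at stated µM concentrations for 10 min on ice. Complexes were resolved on 0.5% agarose in TAE (50 mA, 4 h, 4°C) and phosphorimaged.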

BRC4–RAD51 interaction = format: binding, human; conditions: competitive ELISA; comparison in words
Summary of the method: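 Solid-phase BRC4 peptide was bound by recombinant full-length human RAD51 in solution. The RAD51 was thrombin-cleaved overnight at 22°C from GST-RAD51 expressed in E. coli BL21, then dialysed into PBS. Wild-type or mutant biotinylated BRC peptides were added as soluble competitors. Absorbance is given as mean percentage (SEM) of triplicates, normalised to the positive control without soluble inhibitor.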

mCherry-RAD51^WT = assay: Bio-BRC4 pull-down from DT40 whole-cell extract: mCherry-RAD51^WT; format: binding, human; conditions: lysates of untreated DT40 cells; streptavidin magnetic beads; western blot
Summary of the method: (§1)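 Lysates from untreated Rad51−/− DT40 cells (no doxycycline) expressing mCherry-tagged wild-type or mutant human RAD51 alongside wild-type HsRAD51Tet off were incubated with BRC4 peptide. The peptide carried an N-terminal biotin on a 6-aminohexanoic acid spacer and a C-terminal amide, was HPLC-purified to 95%, and was bound to streptavidin-coated magnetic beads. Captured RAD51 species were detected by SDS–PAGE and immunoblotting.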

[1] = system: mCherry-RAD51 RAD51^LL-EE; assay: Bio-BRC4 pull-down from DT40 whole-cell extract: mCherry-RAD51^LL-EE; format: binding, human; conditions: lysates of untreated DT40 cells also expressing HsRAD51^Tet off; western blot
Summary of the method: as §1

[2] = system: mCherry-RAD51 RAD51^LLRR-EEAA; assay: Bio-BRC4 pull-down from DT40 whole-cell extract: mCherry-RAD51^LLRR-EEAA; format: binding, human; conditions: lysates of untreated DT40 cells also expressing HsRAD51^Tet off; western blot
Summary of the method: as §1

[3] = biological target: T1, Untagged recombinant RAD51 (human, UniProt Q06609 1-339); assay: native gel or EMSA
T1 sequence (looked up): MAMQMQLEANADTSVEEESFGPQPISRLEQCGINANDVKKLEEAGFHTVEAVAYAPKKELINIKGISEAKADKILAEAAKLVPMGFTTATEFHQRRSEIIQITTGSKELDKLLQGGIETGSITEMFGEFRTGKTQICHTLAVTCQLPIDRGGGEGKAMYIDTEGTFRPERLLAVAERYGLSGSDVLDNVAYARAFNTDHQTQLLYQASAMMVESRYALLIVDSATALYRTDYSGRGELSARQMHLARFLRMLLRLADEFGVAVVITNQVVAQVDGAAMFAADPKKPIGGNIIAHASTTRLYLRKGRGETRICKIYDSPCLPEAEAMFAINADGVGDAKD

[4] = biological target: T2, Recombinant full-length RAD51, cleaved from GST-RAD51 (human, UniProt Q06609 1-339); assay: ELISA
T2 sequence (looked up): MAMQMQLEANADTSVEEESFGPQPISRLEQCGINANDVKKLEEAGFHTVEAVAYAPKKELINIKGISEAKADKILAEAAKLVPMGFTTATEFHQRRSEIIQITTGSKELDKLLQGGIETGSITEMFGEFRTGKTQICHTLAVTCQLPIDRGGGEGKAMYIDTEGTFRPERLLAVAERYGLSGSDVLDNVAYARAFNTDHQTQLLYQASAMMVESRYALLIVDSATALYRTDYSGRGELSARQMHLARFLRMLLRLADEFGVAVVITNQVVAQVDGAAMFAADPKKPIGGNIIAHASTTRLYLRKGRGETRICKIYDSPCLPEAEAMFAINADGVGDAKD

RAD51 (WT) = biological target: T3, RAD51 (WT) (Homo sapiens, UniProt Q06609 1-339); assay: streptavidin-bead pull-down
T3 chain: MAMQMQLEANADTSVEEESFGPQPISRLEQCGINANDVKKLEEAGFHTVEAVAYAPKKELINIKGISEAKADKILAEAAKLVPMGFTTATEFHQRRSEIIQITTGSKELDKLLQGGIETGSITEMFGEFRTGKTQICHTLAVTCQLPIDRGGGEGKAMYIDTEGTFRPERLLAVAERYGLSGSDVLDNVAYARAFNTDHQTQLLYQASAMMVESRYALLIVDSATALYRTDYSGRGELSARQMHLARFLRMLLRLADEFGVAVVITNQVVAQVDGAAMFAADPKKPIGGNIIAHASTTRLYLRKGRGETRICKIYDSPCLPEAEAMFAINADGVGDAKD

RAD51 R250A = RAD51 R250A (Homo sapiens, UniProt Q06609 1-339, R250A); assay: streptavidin-bead pull-down

Molecule: IENSALAFYTSCSRKTSVSQTSLLEAKKWLREGIF [BRC5]
- affinity for RAD51 among the human BRC repeats (RAD51): lowest affinity

Molecule: KEPTLLGFHTASGKKVKVSQTSLLEAKKWLREGIF [BRC^45]
- inhibition of complex (filament) formation at higher concentrations (RAD51-dsDNA filament): inhibits complex formation when present in higher amounts
- permissive (super-shift) and inhibitory behaviours in the EMSA (RAD51-dsDNA filament): exhibits both behaviours; also recorded: Concentration dependent super-shift and subsequent inhibition of filament formation
- potency at competing the BRC4–RAD51 interaction relative to another peptide (BRC4–RAD51 interaction): more potent than BRC4

Molecule: KEPTLLGFHTASGKKVKIAKESLDKVKNLFDEKEQ [BRC4]
- inhibition of complex (filament) formation at higher concentrations (RAD51-dsDNA filament): filament formation is prevented
- pull-down of mCherry-RAD51^WT by Bio-BRC4 (mCherry-RAD51^WT): can also be pulled-down by Bio-BRC4
- pull-down of mCherry-RAD51^LL-EE by Bio-BRC4 [1]: defective in binding to Bio-BRC4
- pull-down of mCherry-RAD51^LLRR-EEAA by Bio-BRC4 [2]: defective in binding to Bio-BRC4

B1: BRC^45 chimaeric peptide (N-terminal 17 residues of BRC4 and C-terminal 18 residues of BRC5) (peptide)
peptide: {Biotin-Ahx}-KEPTLLGFHTASGKKVKVSQTSLLEAKKWLREGIF-NH2
SMILES: CC[C@H](C)[C@H](NC(=O)CNC(=O)[C@H](CCC(=O)O)NC(=O)[C@H](CCCNC(=N)N)NC(=O)[C@H](CC(C)C)NC(=O)[C@H](Cc1c[nH]c2ccccc12)NC(=O)[C@H](CCCCN)NC(=O)[C@H](CCCCN)NC(=O)[C@H](C)NC(=O)[C@H](CCC(=O)O)NC(=O)[C@H](CC(C)C)NC(=O)[C@H](CC(C)C)NC(=O)[C@H](CO)NC(=O)[C@@H](NC(=O)[C@H](CCC(N)=O)NC(=O)[C@H](CO)NC(=O)[C@@H](NC(=O)[C@H](CCCCN)NC(=O)[C@@H](NC(=O)[C@H](CCCCN)NC(=O)[C@H](CCCCN)NC(=O)CNC(=O)[C@H](CO)NC(=O)[C@H](C)NC(=O)[C@@H](NC(=O)[C@H](Cc1c[nH]cn1)NC(=O)[C@H](Cc1ccccc1)NC(=O)CNC(=O)[C@H](CC(C)C)NC(=O)[C@H](CC(C)C)NC(=O)[C@@H](NC(=O)[C@@H]1CCCN1C(=O)[C@H](CCC(=O)O)NC(=O)[C@H](CCCCN)NC(=O)CCCCCNC(=O)CCCC[C@@H]1SC[C@@H]2NC(=O)N[C@@H]21)[C@@H](C)O)[C@@H](C)O)C(C)C)C(C)C)[C@@H](C)O)C(=O)N[C@@H](Cc1ccccc1)C(N)=O
- binding result [3]: binds
- binding result [4]: binds

B2: BRC4 peptide (human BRCA2 BRC repeat 4, 35-mer) (peptide)
peptide: KEPTLLGFHTASGKKVKIAKESLDKVKNLFDEKEQ
modifications: N-terminal biotin attached through a 6-aminohexanoic acid spacer; C-terminal amide
- binding result [4]: binds

B3: 60-mer ssDNA (ssDNA)
DNA: TACTGCCATTCTGTATCGCTTATCGAGTAGTTACCTGCCTAGCATTGCCACTCATAGCCT
- binding result (RAD51 (WT)): binds
- binding result (RAD51 R250A): binds

B4: 60-mer dsDNA (dsDNA)
DNA 1: TACTGCCATTCTGTATCGCTTATCGAGTAGTTACCTGCCTAGCATTGCCACTCATAGCCT
DNA 2: AGGCTATGAGTGGCAATGCTAGGCAGGTAACTACTCGATAAGCGATACAGAATGGCAGTA
- binding result (RAD51 (WT)): binds
- binding result (RAD51 R250A): binds

Reference: publication PMC2800230 (Nucleic Acids Research, 2009)
